Experimental data from ChEMBL document CHEMBL3352770, “Click chemistry inspired synthesis and bioevaluation of novel triazolyl derivatives of osthol as potent cytotoxic agents” (Eur J Med Chem, 2014).

Tests used:
A-431 = test: Cytotoxicity against human A431 cells after 24 hrs by MTT assay; format: functional, cell-based; settings: A-431, 24 h
Method in brief: (§1)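 Cells kept in DMEM with 10% foetal calf serum, penicillin and streptomycin, at 37 °C under 5% CO2. For assays serum lowered to 3%. Cells treated with test material at 0.04–60 µM for 24 h, then MTT (250 µg/mL) for 3 h. Formazan OD read at 570 nm. IC50 by non-linear regression, mean of triplicates. BEZ-235 as positive control.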

A549 = test: Cytotoxicity against human A549 cells after 24 hrs by MTT assay; format: functional, cell-based; settings: A549, 24 h; method in brief: as §1
[1] = Cytotoxicity against human NCI-H322 cells after 24 hrs by MTT assay; format: functional, cell-based; settings: NCI-H322, 24 h; method in brief: as §1
[2] = Cytotoxicity against human HCT116 cells after 24 hrs by MTT assay; format: functional, cell-based; settings: HCT-116, 24 h; method in brief: as §1
T47D = test: Cytotoxicity against human T47D cells after 24 hrs by MTT assay; format: functional, cell-based; method in brief: as §1
[3] = Cytotoxicity against human PC3 cells after 24 hrs by MTT assay; format: functional, cell-based; settings: PC-3, 24 h; method in brief: as §1
COLO 205 [4] = test: Cytotoxicity against human COLO205 cells after 24 hrs by MTT assay; format: functional, cell-based; settings: COLO 205, 24 h; method in brief: as §1
COLO 205 [5] = test: Induction of cell cycle arrest in human COLO205 cells assessed as accumulation at S phase at 10 uM after 48 hrs by propidium iodide staining based flow cytometry (reference value: 13.8%); format: functional
Method in brief: (§2)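 Colo-205 seeded at 5 × 10⁵ cells/ml in 6-well plates and grown 24 h. Treated at 1, 5, 10 and 25 µM for 48 h. Harvested, washed in PBS, fixed in 70% ethanol overnight at −20 °C. Stained 30 min in the dark with PI, EDTA, RNase and Triton X-100 in PBS. DNA content by flow cytometry, sub-G1 taken as apoptotic. Untreated/DMSO negative control; camptothecin 1 µM positive control; two experiments.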

COLO 205 [6] = test: Induction of cell cycle arrest in human COLO205 cells assessed as accumulation at G2 phase at 5 uM after 48 hrs by propidium iodide staining based flow cytometry (reference value: 13.2%); format: functional; method in brief: as §2
COLO 205 [7] = test: Induction of mitochondrial membrane potential loss in human COLO205 cells at 25 uM after 48 hrs by Rh-123 staining based flow cytometry (reference value: 12.4%); format: functional
COLO 205 [8] = test: Induction of cell cycle arrest in human COLO205 cells assessed as accumulation at G2 phase at 10 uM after 48 hrs by propidium iodide staining based flow cytometry (reference value: 13.2%); format: functional; method in brief: as §2
COLO 205 [9] = test: Induction of cell cycle arrest in human COLO205 cells assessed as accumulation at S phase at 5 uM after 48 hrs by propidium iodide staining based flow cytometry (reference value: 13.8%); format: functional; method in brief: as §2
COLO 205 [10] = test: Induction of cell cycle arrest in human COLO205 cells assessed as accumulation at G1 phase at 10 uM after 48 hrs by propidium iodide staining based flow cytometry (reference value: 45.7%); format: functional; method in brief: as §2
COLO 205 [11] = test: Induction of apoptosis in human COLO205 cells assessed as accumulation at subG1 phase at 10 uM after 48 hrs by propidium iodide staining based flow cytometry (reference value: 12%); format: functional; method in brief: as §2
COLO 205 [12] = test: Induction of cell cycle arrest in human COLO205 cells assessed as accumulation at G2 phase at 1 uM after 48 hrs by propidium iodide staining based flow cytometry (reference value: 13.2%); format: functional
COLO 205 [13] = test: Induction of mitochondrial membrane potential loss in human COLO205 cells at 1 uM after 48 hrs by Rh-123 staining based flow cytometry (reference value: 12.4%); format: functional
COLO 205 [14] = test: Induction of cell cycle arrest in human COLO205 cells assessed as accumulation at G2 phase at 25 uM after 48 hrs by propidium iodide staining based flow cytometry (reference value: 13.2%); format: functional; method in brief: as §2
COLO 205 [15] = test: Induction of apoptosis in human COLO205 cells assessed as accumulation at subG1 phase at 1 uM after 48 hrs by propidium iodide staining based flow cytometry (reference value: 12%); format: functional
COLO 205 [16] = test: Induction of apoptosis in human COLO205 cells assessed as accumulation at subG1 phase at 25 uM after 48 hrs by propidium iodide staining based flow cytometry (reference value: 12%); format: functional; method in brief: as §2
COLO 205 [17] = test: Induction of mitochondrial membrane potential loss in human COLO205 cells at 5 uM after 48 hrs by Rh-123 staining based flow cytometry (reference value: 12.4%); format: functional
COLO 205 [18] = test: Induction of cell cycle arrest in human COLO205 cells assessed as accumulation at G1 phase at 25 uM after 48 hrs by propidium iodide staining based flow cytometry (reference value: 45.7%); format: functional; method in brief: as §2
COLO 205 [19] = test: Induction of cell cycle arrest in human COLO205 cells assessed as accumulation at G1 phase at 5 uM after 48 hrs by propidium iodide staining based flow cytometry (reference value: 45.7%); format: functional; method in brief: as §2
COLO 205 [20] = test: Induction of cell cycle arrest in human COLO205 cells assessed as accumulation at S phase at 25 uM after 48 hrs by propidium iodide staining based flow cytometry (reference value: 13.8%); format: functional; method in brief: as §2
COLO 205 [21] = test: Induction of apoptosis in human COLO205 cells assessed as accumulation at subG1 phase at 5 uM after 48 hrs by propidium iodide staining based flow cytometry (reference value: 12%); format: functional; method in brief: as §2
COLO 205 [22] = test: Induction of mitochondrial membrane potential loss in human COLO205 cells at 10 uM after 48 hrs by Rh-123 staining based flow cytometry (reference value: 12.4%); format: functional
COLO 205 [23] = test: Induction of apoptosis in human COLO205 cells assessed as accumulation at subG1 phase after 48 hrs by propidium iodide staining based flow cytometry; format: functional, cell-based; method in brief: as §2
COLO 205 [24] = test: Induction of cell cycle arrest in human COLO205 cells assessed as accumulation at G1 phase at 1 uM after 48 hrs by propidium iodide staining based flow cytometry (reference value: 45.7%); format: functional
COLO 205 [25] = test: Induction of cell cycle arrest in human COLO205 cells assessed as accumulation at S phase at 1 uM after 48 hrs by propidium iodide staining based flow cytometry (reference value: 13.8%); format: functional

COc1ccc(/C=C\C(=O)O)c(OCc2cn(-c3cccnc3Cl)nn2)c1CC=C(C)C
IC50 (A-431): 32.6 µM
IC50 (A549): 5.6 µM
IC50 [1]: 42.2 µM
IC50 [2]: 23 µM

COc1ccc(/C=C\C(=O)O)c(OCc2cn(-c3cccc(C#N)c3)nn2)c1CC=C(C)C
IC50 (A-431): 22.9 µM
IC50 (T47D): 19.2 µM
IC50 [1]: 26.5 µM
IC50 [2]: 35.3 µM
IC50 [3]: 45.5 µM
IC50 (COLO 205 [4]): 26.8 µM

Cn1c(=O)n(-c2ccc(C(C)(C)C#N)cc2)c2c3cc(-c4cnc5ccccc5c4)ccc3ncc21 [DACTOLISIB]
IC50 (A-431): 12.5 µM
IC50 (T47D): 11.2 µM
IC50 [1]: 10.3 µM
IC50 [2]: 0.044 µM
IC50 [3]: 12.3 µM

COc1ccc(-n2cc(COc3c(/C=C\C(=O)O)ccc(OC)c3CC=C(C)C)nn2)cc1
IC50 (A549): 10.2 µM
IC50 [2]: 8.7 µM

COc1ccc(/C=C\C(=O)O)c(OCc2cn(-c3nc4ccccc4s3)nn2)c1CC=C(C)C
IC50 (A-431): 20.8 µM
IC50 (A549): 42.1 µM
IC50 (T47D): 17.2 µM
IC50 [1]: 23 µM
IC50 [2]: 16.4 µM
IC50 (COLO 205 [4]): 20.2 µM

COc1ccc(/C=C\C(=O)O)c(OCc2cn(-c3ccc(CC#N)cc3)nn2)c1CC=C(C)C
Activity (COLO 205 [5]): 14.7%
Activity (COLO 205 [6]): 11.5%
Activity (COLO 205 [7]): 29.9%
Activity (COLO 205 [8]): 11.2%
Activity (COLO 205 [9]): 16.1%
Activity (COLO 205 [10]): 45%
Activity (COLO 205 [11]): 15.7%
IC50 (A-431): 7.2 µM
IC50 (A549): 35.2 µM
IC50 (T47D): 3.6 µM
Activity (COLO 205 [12]): 12.9%
Activity (COLO 205 [13]): 24.4%
Activity (COLO 205 [14]): 10.4%
IC50 [1]: 41 µM
IC50 [2]: 4.9 µM
Activity (COLO 205 [15]): 12.5%
Activity (COLO 205 [16]): 24.1%
Activity (COLO 205 [17]): 26.9%
IC50 [3]: 26.4 µM
Activity (COLO 205 [18]): 38.5%
Activity (COLO 205 [19]): 46.8%
Activity (COLO 205 [20]): 13.2%
IC50 (COLO 205 [4]): 1.3 µM
Activity (COLO 205 [21]): 15.2%
Activity (COLO 205 [22]): 29.7%
Activity (COLO 205 [23]): Dose-dependent effect
Activity (COLO 205 [24]): 46.4%
Activity (COLO 205 [25]): 13.9%

COc1ccc(/C=C\C(=O)O)c(OCc2cn(P(=O)(Oc3ccccc3)Oc3ccccc3)nn2)c1CC=C(C)C
IC50 (A-431): 43.3 µM
IC50 (T47D): 30.6 µM
IC50 [2]: 35.5 µM
IC50 [3]: 36.2 µM

COc1ccc(/C=C\C(=O)O)c(OCc2cn(-c3ccc4c(c3)OCO4)nn2)c1CC=C(C)C
IC50 (A-431): 23.1 µM
IC50 (A549): 19.4 µM
IC50 (T47D): 13.2 µM
IC50 [1]: 22.7 µM
IC50 [2]: 20.4 µM
IC50 [3]: 32 µM

COc1ccc(/C=C\C(=O)O)c(OCc2cn(-c3ccc(NC(=O)c4ccccc4)cc3)nn2)c1CC=C(C)C
IC50 (A-431): 21.2 µM
IC50 (A549): 42.7 µM
IC50 (T47D): 23.3 µM
IC50 [1]: 17.2 µM
IC50 [2]: 16.4 µM
IC50 (COLO 205 [4]): 20.3 µM

COc1cccc(-n2cc(COc3c(/C=C\C(=O)O)ccc(OC)c3CC=C(C)C)nn2)c1
IC50 (A-431): 23.2 µM
IC50 (A549): 42.7 µM
IC50 (T47D): 20.4 µM
IC50 [1]: 25.2 µM
IC50 [2]: 21.6 µM

COc1ccc(/C=C\C(=O)O)c(OCc2cn(-c3ccc(CO)cc3)nn2)c1CC=C(C)C
IC50 (A-431): 16.4 µM
IC50 (T47D): 40 µM
IC50 [1]: 27.1 µM
IC50 [2]: 31.7 µM
IC50 [3]: 28.3 µM
IC50 (COLO 205 [4]): 19.3 µM
